Assays:
[1] = In vivo toxicity: body weight and H&E staining of major organs; design: species or system nude mice
Procedure, shortened: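 BALB/c nude mice bearing subcutaneous axillary A549 xenografts (5 × 10^6 cells) were randomised at mean 80 mm3 into six groups (n = 10). Test formulations were given intravenously every two days for five doses, at 2 mg/kg and 0.8 mg/kg of the two loaded agents. One free-agent control was given by oral gavage at 20 mg/kg over 6 days. Body weight was measured every two days. At the end of treatment, one mouse per group was sacrificed, and heart, liver, spleen, lung and kidney were fixed in 4% paraformaldehyde, sectioned and stained with H&E.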

[2] = Safety evaluation: blood biochemical indices; type: in vivo, ICR mice; conditions: normal mice, n = 3
Procedure, shortened: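 ICR mice (20–22 g) were randomly divided into six groups and given the treatments used previously. Blood biochemical indices were then assessed.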

COc1cccc2c1C(=O)c1c(O)c3c(c(O)c1C2=O)C[C@@](O)(C(=O)CO)C[C@@H]3O[C@H]1C[C@H](N)[C@H](O)[C@H](C)O1 [Free DOX, doxorubicin]
body weight ([1]; A549 tumour-bearing nude mice during treatment): substantial weight loss
cardiac tissue histology (H&E) ([1]; nude mice bearing subcutaneous A549 tumour): noticeable cardiac tissue degeneration
level of serum creatine kinase [2]: significantly elevated
